From ChEMBL document CHEMBL1125226, “Antineoplastic activity of didemnin congeners: nordidemnin and modified chain analogues” (1991)

Columns and labels:
Type in all cases: functional, Mus musculus
B16 [1] = experiment: Antitumor activity against B16 melanoma from B6 D2 F1 female mice(T/C) as median survival time of treated mice (T) over that of control mice (C) at a dose of 0.03 mg/kg/day (repeated ip injections, day 1-9); settings: route intraperitoneal
In short: (§1)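 B16 melanoma homogenate (1 g tumor in 9 mL 0.9% saline), 0.5 mL implanted ip on day 0 in B6D2F1 female mice (C57BL/6 ♀ × DBA/2 ♂). Treatment ip once daily from day 1 to day 9. Toxicity scored as survivors on day 5. Median survival recorded and T/C computed as treated/control median survival, ≥125% significant.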

B16 [2] = experiment: Antitumor activity against B16 melanoma from B6 D2 F1 female mice(T/C) as median survival time of treated mice (T) over that of control mice (C) at a dose of 0.25 mg/kg/day (repeated ip injections, day 1-9); settings: route intraperitoneal; in short: as §1
B16 [3] = experiment: Antitumor activity against B16 melanoma from B6 D2 F1 female mice(T/C) was evaluated from the median survival time of treated mice (T) over that of control mice (C) at a dose of 0.03 mg/kg/day
In short: (§2)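 B6D2F1 female mice (C57BL/6 ♀ × DBA/2 ♂) implanted ip on day 0 with 0.5 mL of B16 tumor suspension (1 g homogenized in 9 mL 0.9% saline). Dosing ip on days 1, 5 and 9. Day-5 survivors give toxicity. Median survival of treated vs control mice gives T/C%, with ≥125% significant.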

B16 [4] = experiment: Antitumor activity against B16 melanoma from B6 D2 F1 female mice evaluated as the number of survivors on day 5 at a dose of 0.06 mg/kg/day; in short: as §2
B16 [5] = experiment: Antitumor activity against B16 melanoma from B6 D2 F1 female mice as average weight change of animals between day 1 and day 5 after tumor implementation at a dose of 0.50 mg/kg/day (repeated ip injections, day 1-9); settings: route intraperitoneal
In short: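 B6D2F1 female mice (C57BL/6 × DBA/2) were implanted ip on day 0 with 0.5 mL of B16 suspension (1 g tumor homogenized in 9 mL 0.9% saline). Ip treatment was given once daily, day 1 to day 9. Body weight was recorded on days 1 and 5 after implantation, and the mean change per group was reported.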

B16 [6] = experiment: Antitumor activity against B16 melanoma from B6 D2 F1 female mice evaluated as average weight change of animals between day 1 and day 5 after tumor implementation at a dose of 0.06 mg/kg/day
In short: (§3)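 B16 melanoma in B6D2F1 female mice: 0.5 mL of tumor homogenate (1 g in 9 mL 0.9% saline) was given ip on day 0. Ip dosing was on days 1, 5 and 9. The readout was the average body weight change between day 1 and day 5 after tumor implantation.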

B16 [7] = experiment: Antitumor activity against B16 melanoma from B6 D2 F1 female mice evaluated as average weight change of animals between day 1 and day 5 after tumor implementation at a dose of 0.50 mg/kg/day; in short: as §3
B16 [8] = experiment: Antitumor activity against B16 melanoma from B6 D2 F1 female mice evaluated as average weight change of animals between day 1 and day 5 after tumor implementation at a dose of 1 mg/kg/day; in short: as §3
B16 [9] = experiment: Antitumor activity against B16 melanoma from B6 D2 F1 female mice as Median survival time of treated mice at a dose of 0.25 mg/kg/day (repeated ip injections, day 1-9); settings: route intraperitoneal; in short: as §1
L1210 [10] = experiment: Antitumor activity against L1210 Lymphoid Leukemia from CDF1 female mice as average weight change of animals between day 1 and day 5 after tumor implementation at a dose of 0.25 mg/kg/day
In short: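 CDF1 female mice (BALB/c × DBA/2) received 10⁵ L1210 cells ip on day 0. Drug was dissolved in 2% methanol and given ip on days 1, 5 and 9, to 10 mice per group. Weights were taken on days 1 and 5, and the mean change was reported.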

L1210 [11] = experiment: Antitumor activity against L1210 Lymphoid Leukemia from CDF1 female mice (T/C) as median survival time of treated mice (T) over that of control mice (C) at a dose of 0.25 mg/kg/day
In short: (§4)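 L1210 leukemia, 10⁵ cells ip on day 0 into CDF1 female mice (BALB/c ♀ × DBA/2 ♂). Drug in 2% methanol given ip on days 1, 5 and 9, 10 mice per group. Survivors and body weight recorded on days 1 and 5, with toxicity as survivors on day 5. Deaths followed for 30 days. T/C = treated/control median survival time, significant at ≥125%.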

L1210 [12] = experiment: Antitumor activity against L1210 Lymphoid Leukemia from CDF1 female mice (T/C) as median survival time of treated mice (T) over that of control mice (C) at a dose of 0.50 mg/kg/day; in short: as §4
L1210 [13] = experiment: Antitumor activity against L1210 Lymphoid Leukemia from CDF1 female mice (T/C) as median survival time of treated mice (T) over that of control mice (C) at a dose of 1.0 mg/kg/day; in short: as §4
L1210 [14] = experiment: Antitumor activity against L1210 Lymphoid Leukemia from CDF1 female mice as the number of survivors on day 5 at a dose of 1.0 mg/kg/day; in short: as §4
P388 [15] = experiment: Average weight change of animals between day 1 and day 5 after tumor implementation at a dose of 1 mg/kg/day
In short: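 P388 leukemia: CDF1 female mice were inoculated ip with 10⁶ cells on day 0. Treatment in 2% methanol was given ip on days 1, 5 and 9, with 10 mice per group and a larger control group. Body weight was recorded on days 1 and 5 post-implant, and the average change was reported.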

P388 [16] = experiment: Antitumor activity was evaluated from the median survival time of treated mice (T) over that of control mice (C) at a dose of 1 mg/kg/day
P388 [17] = experiment: Antitumor activity against P388 Leukemia from CDF1 female mice evaluated as number of survivors on day 5 at a dose of 1 mg/kg/day
In short: (§5)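 CDF1 female mice (BALB/c × DBA/2) inoculated ip with 10⁶ P388 cells on day 0. Drug given ip in 2% methanol on days 1, 5 and 9. Ten mice per dose group, with a larger control group. Body weight and survival were recorded on days 1 and 5, with toxicity taken as survivors on day 5. Mortality was followed for 30 days to give median survival time.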

P388 [18] = experiment: Antitumor activity against P388 Leukemia from CDF1 female mice evaluated as the number of survivors on day 5 at a dose of 0.03 mg/kg/day; in short: as §5
P388 [19] = experiment: Median survival time of treated mice at a dose of 1 mg/kg/day
P388 [20] = experiment: Antitumor activity against P388 Leukemia from CDF1 female mice evaluated as the number of survivors on day 5 at a dose of 0.06 mg/kg/day; in short: as §5
P388 [21] = experiment: Antitumor activity (T/C) was evaluated from the median survival time of treated mice (T) over that of control mice (C) at a dose of 0.03 mg/kg/day
In short: (§6)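 CDF1 female mice (BALB/c ♀ × DBA/2 ♂) given 10⁶ P388 cells ip on day 0. Drug in 2% methanol given ip on days 1, 5 and 9, 10 mice per group and more controls. Toxicity is survivors on day 5, with weight change between days 1 and 5. Mortality followed 30 days. T/C% is treated over control median survival (NCI method), significant at ≥125%.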

P388 [22] = experiment: Antitumor activity (T/C) was evaluated from the median survival time of treated mice (T) over that of control mice (C) at a dose of 0.75 mg/kg/day; in short: as §6

`COc1ccc(C[C@H]2C(=O)O[C@H](C)[C@H](NC(=O)[C@@H](CC(C)C)N(C)C(=O)C3CCCN3C(=O)[C@@H](C)O)C(=O)NC(C(C)C)[C@H](O)CC(=O)O[C@@H](C(C)C)C(=O)[C@H](C)C(=O)N[C@@H](CC(C)C)C(=O)N3CCC[C@H]3C(=O)N2C)cc1` (some centres not stated) [NORDIDEMNIN] gave a T/C (B16 [1]) of 139%, a T/C (B16 [2]) of 157% and a T/C (B16 [3]) of 101%. The Toxicity (B16 [4]) was 1, the Body weight change (B16 [5]) was -2.3 g and the Body weight change (B16 [6]) was 0 g. The Body weight change (B16 [7]) was -0.9 g, the Body weight change (B16 [8]) was 0 g and the “median survival time, days” value (B16 [9]) was 29.8. For the same molecule, the Body weight change (L1210 [10]) was 0 g, the T/C (L1210 [11]) was 111% and the T/C (L1210 [12]) was 117%. The T/C (L1210 [13]) was 123%, the Toxicity (L1210 [14]) was 1 and the Body weight change (P388 [15]) was -2.3 g. The T/C (P388 [16]) was 180%, the Toxicity (P388 [17]) was 1 and the Toxicity (P388 [18]) was 1. The “median survival time, days” value (P388 [19]) was 19.9, the Toxicity (P388 [20]) was 1 and the T/C (P388 [21]) was 112%. For the same molecule, the T/C (P388 [22]) was 175%.
